Test results published in ChEMBL document CHEMBL1148409, “In vitro structure-activity relationship and in vivo studies for a novel class of cyclooxygenase-2 inhibitors: 5-aryl-2,2-dialkyl-4-phenyl-3(2H)furanone derivatives” (J Med Chem, 2004).

What was measured:
Rattus norvegicus [1] = experiment: Inhibition of carrageenan-induced rat foot oedema following 3 mg/kg administration.; type: functional
How it was run: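 Male SD rats (160 ~ 190 g) were fasted overnight and given compound in 1% methylcellulose by oral gavage, at least 5 animals per group. One hour later, 0.05 mL of 1% carrageenan in saline was injected subplantar into the right hindpaw. Paw swelling was measured by plethysmometer 4 h after dosing and expressed as % inhibition.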

Rattus norvegicus [2] = experiment: Antiinflammatory activity was determined by measuring adjuvant-induced arthritis in rats using therapeutic method; dose administered daily twice; type: functional
How it was run: (§1)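 Therapeutic adjuvant arthritis in male SD rats (160 ~ 190 g). On day 0, 0.1 mL of 1% heat-killed M. butyricum in incomplete Freund's adjuvant was injected subplantar into the right hindpaw. On day 14, rats with left hindpaw swelling over 0.37 mL were selected and randomized. Daily treatment ran from day 14 to day 22, and % inhibition was taken from day-22 foot volumes.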

Rattus norvegicus [3] = experiment: Ability of compound to cause gastric ulcerogenicity was determined in rats at 30 mg/kg when administered daily once; type: functional, Stomach
How it was run: (§2)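 Male SD rats (130 ~ 140 g) were dosed by oral gavage for 7 days, with compound suspended in 1% methylcellulose. Rats were fasted overnight before necropsy and killed 4 h after the last dose. Stomachs were scored for ulceration on a scale where 1 is an apparently normal stomach and 2 is pinpoint ulcers only.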

Rattus norvegicus [4] = experiment: Antiinflammatory activity was determined by measuring adjuvant-induced arthritis in rats using therapeutic method; (dose administered daily once); type: functional; how it was run: as §1
Rattus norvegicus [5] = experiment: Antiinflammatory activity was determined by measuring adjuvant-induced arthritis in rats using preventive method; Range is 0.2~0.3 (dose administered daily twice ); type: functional
How it was run: (§3)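 Preventive adjuvant arthritis in male Lewis rats (200 ~ 210 g), 10 per group. On day 0, 0.1 mL of 1% heat-killed M. butyricum in incomplete Freund's adjuvant was injected subplantar into the right hindpaw. Oral gavage dosing ran from day -1 to day 16. Left hindpaw volume was measured by plethysmometer on day 17, and % inhibition versus control was calculated.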

[6] = target: T1, Prostaglandin G/H synthase 1 (Mus musculus, UniProt P22437); experiment: In vitro inhibitory activity against prostaglandin G/H synthase 1 using mouse peritoneal macrophage method
T1 sequence (P22437 whole entry): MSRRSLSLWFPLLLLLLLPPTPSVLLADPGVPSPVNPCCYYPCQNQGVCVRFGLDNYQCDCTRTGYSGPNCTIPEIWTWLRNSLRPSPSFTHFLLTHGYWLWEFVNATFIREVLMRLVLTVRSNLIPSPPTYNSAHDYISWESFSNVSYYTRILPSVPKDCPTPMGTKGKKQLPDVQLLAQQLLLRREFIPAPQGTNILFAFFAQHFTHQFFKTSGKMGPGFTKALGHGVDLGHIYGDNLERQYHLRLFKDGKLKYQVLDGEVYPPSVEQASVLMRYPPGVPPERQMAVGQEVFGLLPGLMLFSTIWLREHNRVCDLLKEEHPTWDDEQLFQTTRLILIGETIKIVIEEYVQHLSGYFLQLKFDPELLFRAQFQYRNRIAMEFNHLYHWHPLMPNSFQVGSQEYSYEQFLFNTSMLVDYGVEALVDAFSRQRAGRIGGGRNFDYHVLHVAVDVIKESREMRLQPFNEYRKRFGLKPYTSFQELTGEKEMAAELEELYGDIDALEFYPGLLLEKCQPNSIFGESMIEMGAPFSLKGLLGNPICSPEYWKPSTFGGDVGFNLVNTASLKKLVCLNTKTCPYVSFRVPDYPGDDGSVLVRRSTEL
How it was run: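 Freshly harvested mouse peritoneal macrophages were the enzyme source. Cells were preincubated 10 min at 37 °C with inhibitor in DMSO, then stimulated with calcium ionophore A23187 for 10 min. The reaction was stopped with indomethacin in 0.1% BSA buffer and centrifuged, and supernatant TXB₂ was measured by ELISA.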

[7] = target: T2, Prostaglandin G/H synthase 2 (Mus musculus, UniProt Q05769); experiment: In vitro inhibitory activity against prostaglandin G/H synthase 2 using mouse peritoneal macrophage method
T2 sequence (Q05769 whole entry): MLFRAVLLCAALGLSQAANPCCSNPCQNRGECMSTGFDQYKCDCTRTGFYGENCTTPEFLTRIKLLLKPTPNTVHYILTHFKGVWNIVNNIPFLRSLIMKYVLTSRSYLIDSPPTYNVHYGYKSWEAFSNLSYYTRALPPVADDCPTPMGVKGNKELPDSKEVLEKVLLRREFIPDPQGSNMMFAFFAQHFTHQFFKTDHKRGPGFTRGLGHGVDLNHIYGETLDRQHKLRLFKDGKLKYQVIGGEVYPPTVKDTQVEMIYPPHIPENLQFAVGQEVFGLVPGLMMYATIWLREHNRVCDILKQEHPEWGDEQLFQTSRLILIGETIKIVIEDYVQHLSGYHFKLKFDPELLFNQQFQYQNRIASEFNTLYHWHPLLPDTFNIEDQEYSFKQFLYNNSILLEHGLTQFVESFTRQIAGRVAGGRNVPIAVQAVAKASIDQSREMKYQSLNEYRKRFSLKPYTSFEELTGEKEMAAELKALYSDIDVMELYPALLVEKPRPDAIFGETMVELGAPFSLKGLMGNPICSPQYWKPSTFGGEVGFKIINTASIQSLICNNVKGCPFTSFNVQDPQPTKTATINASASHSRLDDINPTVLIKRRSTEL

Rattus norvegicus [8] = experiment: Ability of compound to cause gastric ulcerogenicity was determined in rats at 5 mg/kg; type: functional, Stomach; how it was run: as §2
Rattus norvegicus [9] = experiment: Antiinflammatory activity was determined by measuring adjuvant-induced arthritis in rats using preventive method; dose administered daily twice; type: functional; how it was run: as §3
Rattus norvegicus [10] = experiment: Antiinflammatory activity was determined by measuring adjuvant-induced arthritis in rats using therapeutic method; dose administered daily once; type: functional; how it was run: as §1
Rattus norvegicus [11] = experiment: Antiinflammatory activity was determined by measuring adjuvant-induced arthritis in rats using preventive method; dose administered daily once; type: functional; how it was run: as §3
Rattus norvegicus [12] = experiment: Ability of compound to cause gastric ulcerogenicity was determined in rats at 5 mg/kg when administered daily once; type: functional, Stomach; how it was run: as §2
Rattus norvegicus [13] = experiment: Antiinflammatory activity was determined by measuring adjuvant-induced arthritis in rats using preventive method; Range is 0.1~0.2 (dose administered daily twice); type: functional; how it was run: as §3

SMILES | inhibition in vivo at 3 mg/kg (Rattus norvegicus [1]) [%] | IC50 [6] [µM] | IC50 [7] [nM] | also measured
CCC1(C)OC(c2ccc(S(C)(=O)=O)cc2)=C(c2cccc(Cl)c2)C1=O (stereo unspecified) | 23 | – | – | –
Cc1onc(-c2ccccc2)c1-c1ccc(S(N)(=O)=O)cc1 [VALDECOXIB] | – | – | – | ED50 (Rattus norvegicus [2]): 0.032 mg/kg/day
CCCCc1ccc(C2=C(c3ccc(S(C)(=O)=O)cc3)OC(C)(C)C2=O)cc1 | 8 | – | – | –
Cc1cccc(C2=C(c3ccc(S(C)(=O)=O)cc3)OC3(CCCC3)C2=O)c1 | 26 | – | – | –
CC1(C)OC(c2ccc(S(N)(=O)=O)c(F)c2)=C(c2cc(F)cc(F)c2)C1=O | 31 | – | – | –
CC1(C)OC(c2ccc(S(C)(=O)=O)cc2)=C(c2cccc(F)c2)C1=O | 36 | – | – | Activity (Rattus norvegicus [3]): 1.8; ED50 (Rattus norvegicus [4]): 0.07 mg/kg/day; ED50 (Rattus norvegicus [5]): 0.3 mg/kg/day
CC1(C)OC(c2ccc(S(N)(=O)=O)cc2)=C(c2ccccc2)C1=O | – | 0.178 | 23.3 | –
CC1(C)OC(c2ccc(S(C)(=O)=O)cc2)=C(c2cccc(Cl)c2)C1=O | 16 | – | – | –
CC1(C)OC(c2ccc(S(N)(=O)=O)cc2)=C(c2cccc(F)c2)C1=O [POLMACOXIB] | 47 | 0.83 | 8.3 | Activity (Rattus norvegicus [8]): 1.5; ED50 (Rattus norvegicus [9]): 0.1 mg/kg/day; ED50 (Rattus norvegicus [2]): 0.01 mg/kg/day; ED50 (Rattus norvegicus [10]): 0.02 mg/kg/day
CS(=O)(=O)c1ccc(C2=C(c3ccccc3)C(=O)OC2)cc1 [ROFECOXIB] | – | – | – | ED50 (Rattus norvegicus [9]): 0.74 mg/kg/day
CCC1(CC)OC(c2ccc(S(C)(=O)=O)cc2)=C(c2cccc(C)c2)C1=O | – | 26 | 1300 | –
Cc1ccc(-c2cc(C(F)(F)F)nn2-c2ccc(S(N)(=O)=O)cc2)cc1 [CELECOXIB] | 34 | – | – | ED50 (Rattus norvegicus [2]): 0.37 mg/kg/day
CC1(C)OC(c2ccc(S(N)(=O)=O)cc2)=C(c2ccsc2)C1=O | – | 13.7 | 343 | –
CS(=O)(=O)c1ccc(C2=C(c3ccccc3)C(=O)C3(CCCCC3)O2)cc1 | – | 26.1 | 5230 | –
CC(=O)c1ccc(C2=C(c3ccc(S(N)(=O)=O)cc3)OC(C)(C)C2=O)cc1 | 26 | 0.675 | 33.7 | –
CC1(C)OC(c2ccc(S(C)(=O)=O)cc2)=C(c2cc(F)cc(F)c2)C1=O | 34 | – | – | Activity (Rattus norvegicus [3]): 1.8
CC1(C)OC(c2ccc(S(N)(=O)=O)cc2)=C(c2cccc(C(F)(F)F)c2)C1=O | – | 1.99 | 26.7 | –
CCC1(C)OC(c2ccc(S(C)(=O)=O)cc2)=C(c2cccc(C(F)(F)F)c2)C1=O (stereo unspecified) | – | 23.6 | – | –
Cc1ccc(-c2ncc(Cl)cc2-c2ccc(S(C)(=O)=O)cc2)cn1 [ETORICOXIB] | – | – | – | ED50 (Rattus norvegicus [9]): 0.7 mg/kg/day
CCC1(C)OC(c2ccc(S(C)(=O)=O)cc2)=C(c2cc(Cl)cc(Cl)c2)C1=O (stereo unspecified) | – | 47 | 70.5 | –

SMILES | inhibition in vivo at 3 mg/kg (Rattus norvegicus [1]) [%] | IC50 [6] [µM] | IC50 [7] [nM] | also measured
Cc1cnc(NC(=O)C2=C(O)c3ccccc3S(=O)(=O)N2C)s1 [MELOXICAM] | – | – | – | ED50 (Rattus norvegicus [11]): 0.28 mg/kg/day
CC1(C)OC(c2ccc(S(C)(=O)=O)cc2)=C(c2ccc(F)c(Cl)c2)C1=O | 31 | 7.6 | 760 | –
CC1(C)OC(c2ccc(S(C)(=O)=O)c(F)c2)=C(c2cccc(Cl)c2)C1=O | 28 | – | – | –
CC1(C)OC(c2ccc(S(C)(=O)=O)cc2)=C(c2cccnc2)C1=O | – | 29.1 | 1460 | –
CC1(C)OC(c2ccc(S(C)(=O)=O)c(F)c2)=C(c2cc(F)cc(F)c2)C1=O | – | – | – | ED50 (Rattus norvegicus [10]): > 0.1 mg/kg/day
CC1(C)OC(c2ccc(S(N)(=O)=O)c(F)c2)=C(c2cccc(F)c2)C1=O | 27 | – | – | –
CC1(C)OC(c2ccc(S(N)(=O)=O)cc2F)=C(c2ccccc2)C1=O | – | 55.3 | – | –
CS(=O)(=O)c1ccc(C2=C(c3cccc(F)c3)C(=O)C3(CCCC3)O2)cc1 | – | 7.76 | 7760 | –
Cn1cc(C2=C(c3ccc(S(N)(=O)=O)cc3)OC(C)(C)C2=O)cn1 | 29 | – | – | –
COc1ccc2c(c1)c(CC(=O)O)c(C)n2C(=O)c1ccc(Cl)cc1 [INDOMETHACIN] | 45 | – | – | Activity (Rattus norvegicus [12]): 3.5
CC1(C)OC(c2ccc(S(C)(=O)=O)cc2)=C(c2ccc(Br)cc2)C1=O | – | 0.0712 | 71.2 | –
CC1(C)OC(c2ccc(S(N)(=O)=O)cc2)=C(c2cccc(Cl)c2)C1=O | 39 | – | – | ED50 (Rattus norvegicus [10]): 0.03 mg/kg/day
CC1(C)OC(c2ccc(S(N)(=O)=O)cc2F)=C(c2cc(F)cc(F)c2)C1=O | 32 | – | – | –
CC1(C)OC(c2ccc(S(C)(=O)=O)cc2)=C(c2cccc(C(F)(F)F)c2)C1=O | 31 | – | – | –
CC(=O)c1cccc(C2=C(c3ccc(S(C)(=O)=O)cc3)OC(C)(C)C2=O)c1 | 22 | – | – | –
CC(=O)c1ccc(C2=C(c3ccc(S(C)(=O)=O)cc3)OC(C)(C)C2=O)cc1 | – | – | – | ED50 (Rattus norvegicus [13]): 0.1 mg/kg/day
CC1(C)OC(c2ccc(S(N)(=O)=O)cc2)=C(c2ccc(F)c(F)c2)C1=O | – | 5.01 | 18.5 | –
Cn1cc(C2=C(c3ccc(S(C)(=O)=O)cc3)OC(C)(C)C2=O)cn1 | 36 | 86.6 | 1440 | ED50 (Rattus norvegicus [10]): ~0.3 mg/kg/day
Cc1cccc(C2=C(c3ccc(S(C)(=O)=O)cc3)OC3(CCCCC3)C2=O)c1 | – | 7.57 | – | –
CCC1(CC)OC(c2ccc(S(C)(=O)=O)cc2)=C(c2ccccc2)C1=O | – | 81 | 13500 | –
